DNMT1 block: DNMT1 (human) enzyme inhibition | P26358 | DNMT1 molecular beacon, Hinp1I cleavage, fluorescence | inhibition (reported as % activation of signal), % at 10 µM | hit rate 0.83% among 360,000 | AID 588458; in the data active = inhibition above about 50%
STEP block: inhibitors of human striatal-enriched phosphatase STEP | P54829 | recombinant STEP, OMFP fluorogenic substrate, fluorescence | inhibition, % at 20 µM | hit rate 0.25% among 360,000 | AID 588621;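 active = inhibition at 20 µM, scaled per plate between control wells, above about 37%, limit read from the data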;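 also: 0% = DMSO with enzyme and substrate and 100% = substrate only without enzyme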
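Material: STEP (striatal-enriched tyrosine phosphatase) enzyme, cell-free; Compound dosing: 20 µM single dose in 1% DMSO; Technique: fluorescence read at 480 nm ex / 540 nm em; Times: reaction 20 min, ambient temperature; Medium: 50 mM Bis-Tris pH 6.0 with 2.5 mM DTT and 0.005% Tween 20; Also added: OMFP at 25 µM.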
Scp1 inh: inhibitors of human Scp-1 phosphatase; Recombinant Scp1, phosphopeptide, malachite green phosphate absorbance; inhibition, % at 20 µM; AID 493091; hit rate 0.88% among 340,000; Q9GZU7;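 active = inhibition above about 50% at 20 µM, limit read from the data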;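 also: plate controls were DMSO wells with enzyme for no effect and wells lacking enzyme for full effect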
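System: SCP-1 catalytic domain; Reagent: Phospho 17-mer peptide substrate; Doses: one concentration, 20 µM, with 1.0% DMSO; Incubation: 45 min room-temperature reaction, 5 min colour, 30 min stabiliser; Signal: Phosphate-binding colour reagent, absorbance read at 630 nm.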
SUMO1 PPI mod: modulators of human SUMO1-mediated protein-protein interactions; SUMO1 binding to a labelled peptide, TR-FRET, 1 h; P63165; AID 602429; hit rate 0.33% among 360,000; inhibition, % at 20 µM; in the data active = inhibition above about 37%
Target sequence (P63165 whole entry, looked up): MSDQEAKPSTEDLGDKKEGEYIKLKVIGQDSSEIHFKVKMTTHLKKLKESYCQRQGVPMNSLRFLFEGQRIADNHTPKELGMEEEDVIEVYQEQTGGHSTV
LMPTP block: blocks human LMPTP phosphatase. P24666. recombinant LMPTP-A, OMFP fluorogenic substrate, fluorescence intensity. hit rate 0.22% among 360,000. inhibition, % at 20 µM. AID 651560;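 active = compounds that cut the enzyme signal by at least half of the control window in the single-dose screen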;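 also: plate controls were DMSO wells with enzyme plus substrate for no effect and substrate without enzyme for full effect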
Target sequence (P24666 whole entry, looked up): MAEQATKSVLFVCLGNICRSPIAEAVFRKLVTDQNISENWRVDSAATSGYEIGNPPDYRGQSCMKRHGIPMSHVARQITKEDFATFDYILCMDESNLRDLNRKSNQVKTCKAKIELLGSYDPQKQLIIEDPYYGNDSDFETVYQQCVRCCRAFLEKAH
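test system = LMPTP-A | amount = 0.625 nM LMPTP-A final | reagent = fluorogenic phosphatase substrate OMFP at 400 µM final | incubation = 50 min at room temperature | benchmarks = no-enzyme low control, uninhibited high control | medium = Bis-Tris pH 6.0, DTT, detergent | signal = fluorescence intensity of OMFP turnover product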
CSN deneddyl inh: CSN deneddylation inhibition | Purified CSN, SCF-Nedd8-OG deneddylation, fluorescence polarization | inhibition, % at 12.5 µM | hit rate 0.38% among 360,000;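 active = pattern-corrected inhibition above about 35%, with an unprinted fluorescence ratio check between 0.5 and 1.5, limit read from the data, passing the limit was not always enough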;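 also: 0% = enzyme with substrate and 100% = substrate without enzyme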
Target sequence (Q92905 whole entry, looked up, one chain of several): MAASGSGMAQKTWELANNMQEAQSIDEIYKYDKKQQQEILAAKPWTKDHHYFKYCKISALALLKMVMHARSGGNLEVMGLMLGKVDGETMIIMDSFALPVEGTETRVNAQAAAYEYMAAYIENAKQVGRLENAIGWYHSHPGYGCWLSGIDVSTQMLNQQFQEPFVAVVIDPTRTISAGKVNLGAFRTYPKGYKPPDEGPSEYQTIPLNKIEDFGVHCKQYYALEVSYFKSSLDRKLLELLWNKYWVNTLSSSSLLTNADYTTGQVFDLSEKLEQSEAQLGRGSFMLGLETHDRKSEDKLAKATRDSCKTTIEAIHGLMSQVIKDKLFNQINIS
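Material: purified human Csn5 enzyme expressed in HEK293T cells / Medium: Tris buffer pH 7.5, NaCl, DTT, Tween-20, trehalose, ovalbumin / Compound dosing: 12.5 µM single point / Schedule: 90 min incubation of compound, enzyme and substrate at room temperature / Signal: fluorescence polarization of the substrate / Control set: no-enzyme wells high, enzyme-with-substrate wells low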
Scp-1 conf: Scp-1 (human) inhibition, single-dose confirmed | shares compounds with Scp1 inh | recombinant SCP-1 catalytic domain, phosphate release, malachite green absorbance | inhibition, % at 20 µM | hit rate 61% among 2,500;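 also: plate controls were DMSO with enzyme for no effect and buffer wells lacking enzyme for full effect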
Scp-1 MG ctr: interferes with malachite green readout, flagging false Scp-1 hits | 2,500 tested, under 10 active | AID 540313 | Colorimetric interference counterscreen, malachite green absorbance 630 nm | apparent inhibition (interference), % at 20 µM | shares compounds with Scp1 inh;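 also: compounds added after enzyme reaction finished so only phosphate colour detection is probed; plate controls were DMSO wells with completed Scp-1 reaction for no effect and substrate wells lacking enzyme for full effect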
Scp1 DSF: Scp-1 (human) binding by thermal shift | thermal shift relative to vanadate control, % at 40 µM | Recombinant SCP1, Sypro Orange thermal shift Tm | hit rate 25% among 1,500 | shares compounds with Scp1 inh;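 active = substances whose mean melting-temperature shift, as a percentage of the reference inhibitor's shift, reaches about 5.3%, limit read from the data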;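 also: 0% = Tm of DMSO wells and 100% = Tm with sodium orthovanadate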
Beacon interf DR: counter-screen for DNMT1 inhibitors: spectral interference, dose response; 200 tested, under 10 active; IC50, µM; AID 602382; molecular beacon fluorescence; shares compounds with DNMT1 block; call rule not given here
DNMT1 confirm: DNMT1 inhibition confirmation, single concentration; shares compounds with DNMT1 block; DNMT1 molecular beacon HinP1I cleavage, fluorescence; inhibition, % at 10 µM; hit rate 8% among 2,300;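 active = average inhibition of at least 30% in the single-concentration confirmation test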
DNMT1 interf: beacon fluorescence artifact counter-screen; shares compounds with DNMT1 block; DNMT1 molecular beacon spectral interference counterscreen, fluorescence 485/520; activation (fluorescence interference), % at 10 µM; hit rate 1% among 2,300; AID 602387;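 active = activation of at least 30% at 10 µM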;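 also: DNMT1 catalytic domain with a HinP1I cleavage step and a FAM/dabcyl DNA beacon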
Active calls of the source: *; nt = not tested or not shown. A selection: hits, their analogues and other compounds. The true share with any hit is near 2%.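 The calls were made as follows, unless noted: active = inhibition of at least 30% at 20 µM; inactive = the rest.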

SMILES	DNMT1 block	STEP block	Scp1 inh	SUMO1 PPI mod	LMPTP block	CSN deneddyl inh	Scp-1 conf	Scp-1 MG ctr	Scp1 DSF	DNMT1 confirm	DNMT1 interf	others
Cc1ccc(C(=O)Nc2ccc(Cl)cc2C)c(Cl)c1	0	4	-2	-1	0	-7	nt	nt	nt	nt	nt
C=C(C)C(=O)Nc1cccc(C2=NOC3(C2)C[C@@H](C(N)=O)N(C(=O)/C(C)=C/C)C3)c1 (stereo partly drawn)	110*	8	99*	98*	-2	14	68*	-8	-7	101*	-2	Beacon interf DR=>99
CC1(C)C(=O)OC(c2ccc([N+](=O)[O-])cc2)C(C)(C)C1=O (stereo not drawn)	0	4	-16	-10	-1	-1	nt	nt	nt	nt	nt
CC(C)c1cc(C(=O)OCC(=O)NC2CC2)c(O)c(C(C)C)c1	3	1	nt	2	2	0	nt	nt	nt	nt	nt
CCCCn1c(SCC(=O)NC(=O)NCc2ccco2)nc2cc(S(N)(=O)=O)ccc21	89*	2	64*	5	9	9	58*	-12	-3	5	1
NC(=N\N=Cc1ccco1)/C(N)=N/N=Cc1ccco1	55*	7	62*	2	36	19	39*	-11	1	4	4
CCc1ccc(NC(=O)COC(=O)/C=C/c2ccco2)cc1	50*	18	67*	-7	5	7	63*	0	0	3	3
O=C(Cc1ccc(S(=O)(=O)N2CCOCC2)s1)Nc1nc2c(s1)CCCC2	89*	21	64*	22	15	27	74*	-4	11*	10	2
CNS(=O)(=O)c1cccc(C(=O)OCC(=O)N2CCCC2)c1	6	-2	2	-2	0	1	nt	nt	nt	nt	nt
COc1cc(S(=O)(=O)NCc2ccncc2)ccc1Br	1	-1	5	0	1	1	nt	nt	nt	nt	nt
NC(Cc1ccccc1)C(=O)N1CCCCC1 (stereo not drawn)	2	-2	-9	-1	-1	1	nt	nt	nt	nt	nt
C=C(C)C(=O)Nc1cccc(C2=NOC3(C2)C[C@@H](C(N)=O)N(C(=O)CC(c2ccccc2)c2ccccc2)C3)c1 (stereo partly drawn)	101*	1	62*	77*	1	17	57*	-16	-31	19	3
COc1ccc(N=C2NC(=O)/C(=C\c3ccco3)S2)cc1	70*	6	89*	-10	40	23	52*	-12	2	8	30
COc1ccc2c(C)cc(SCC(=O)Nc3cc(C(N)=O)cc(C(N)=O)c3)nc2c1	-2	20	50	-149	0	21	nt	nt	nt	nt	nt
CCCSc1nc(C)c(-c2csc(C(C#N)=C3CCCC3)n2)cc1C#N	92*	6	57*	22	16	45*	60*	-12	5	-1	-2
N#CCCN(Cc1cccnc1)C(=S)NC(=O)c1ccccc1	0	2	-15	3	0	1	nt	nt	nt	nt	nt
O=C(CCN1C(=O)C2CCCCC2C1=O)Nc1nc2c(F)cc(F)cc2s1 (stereo not drawn)	-4	1	-3	-3	0	-3	nt	nt	nt	nt	nt
CCOC(=O)c1[nH]cnc1C(=O)Nc1ccccc1OC	0	0	-5	3	1	-1	nt	nt	nt	nt	nt
Cc1ccc(NC(=O)CN2C(=O)N/C(=C\c3cccn3-c3cccc(C(=O)O)c3)C2=O)cc1	91*	12	67*	5	15	27	55*	-20	6.2*	60*	0	Beacon interf DR=>99
O=C(O)c1ccc(-c2ncc[nH]2)cc1	-1	-2	-7	4	1	-1	nt	nt	nt	nt	nt
O=S(=O)(c1cccc(F)c1)N1CCc2sccc2C1c1ccc(OC(F)(F)F)cc1 (stereo not drawn)	5	2	-17	5	6	-5	nt	nt	nt	nt	nt
O=c1cc(-c2ccc(O)cc2)oc2c(-c3c(O)cc(O)c4c(=O)cc(-c5ccc(O)cc5)oc34)c(O)cc(O)c12	-6	-1	-4	14	0	3	nt	nt	nt	nt	nt
CC(C)(CS(=O)(=O)[O-])NC(=O)CC[N+](C)(C)CCO	116*	52*	60*	28	-2	26	43*	-13	-11	86*	6	Beacon interf DR=>99
Cc1ccccc1-c1ccc(=O)n(CC(=O)Nc2ccc(S(=O)(=O)N(C)C)cc2)n1	-2	-1	-8	2	1	-3	nt	nt	nt	nt	nt
Cc1cccc(NC(=O)Cn2c(O)c(N=NC(=O)c3ccccc3O)c3ccccc32)c1	88*	36	88*	-8	35	-1	86*	-8	4	15	-3
SMILES	DNMT1 block	STEP block	Scp1 inh	SUMO1 PPI mod	LMPTP block	CSN deneddyl inh	Scp-1 conf	Scp-1 MG ctr	Scp1 DSF	DNMT1 confirm	DNMT1 interf	others
COc1ccc(CNC(=O)c2cc3cc(OC)ccc3oc2=O)cc1	4	1	-5	-35	1	0	nt	nt	nt	nt	nt
COc1ccc(CN2CCCC(C(=O)Nc3cccc(-n4cccn4)c3)C2)c(F)c1 (stereo not drawn)	-1	-3	-2	4	0	2	nt	nt	nt	nt	nt
Cc1ccccc1NC(=O)CSc1ccsc1[N+](=O)[O-]	104*	18	72*	6	50	35*	62*	-15	14*	49*	-2	Beacon interf DR=>99
C[C@H](CO)N1C[C@H](C)[C@@H](CN(C)S(=O)(=O)c2ccccc2)Oc2ccc(NC(=O)CCC(F)(F)F)cc2C1=O	-1	-1	-6	-1	-1	0	nt	nt	nt	nt	nt
CCC(C)C1Nc2ccc(C(=O)NCc3ccc4c(c3)OCO4)cc2NC1=O (stereo not drawn)	0	0	-6	-9	0	-1	-4	-5	nt	nt	nt
CC(=O)c1ccc(N2CCN(C(=O)C(=O)c3cn(CC(=O)N4CCCCCC4)c4ccccc34)CC2)cc1	-5	4	-2	-4	0	0	nt	nt	nt	nt	nt
O=C(NCc1cccs1)C1Cc2c(-c3ccc(Cl)cc3)ccnc2O1 (stereo not drawn)	3	4	nt	1	0	-3	nt	nt	nt	nt	nt

From PubChem
